Assay results reported in ChEMBL document CHEMBL1138807, “4,5-dihydro-1H-pyrazole derivatives with inhibitory nNOS activity in rat brain: synthesis and structure-activity relationships” (J Med Chem, 2004).

Columns and labels:
[1] = molecular target: Nitric oxide synthase 1 (Rattus norvegicus) (UniProt P29476); experiment: Percent inhibition towards rat striatal neuronal nitric oxide synthase (nNOs) at 1 mM concentration (value is mean +/- SEM)
Procedure, shortened: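 Rat striatal crude homogenate (two striata homogenized in Tris buffer with protease inhibitors, pH 7.6; 1000g supernatant). Conversion of L-[3H]-arginine to L-[3H]-citrulline in 25 mM Tris, 30 µM H4-biopterin, 10 µM FAD, 0.1 mM CaCl2, 10 µM L-arginine plus 50 nM tracer. Started with 0.75 mM NADPH; compound 1 mM final in DMSO; 37 °C, 30 min. Citrulline separated on Dowex-50W and counted by scintillation. Blank omits NADPH. Three experiments in triplicate, four rat striata each.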

[2] = molecular target: Kynurenine 3-monooxygenase (Rattus norvegicus) (UniProt O88867); experiment: Inhibitory activity against kynurenine 3-hydroxylase at 1 mM concentration
Kynurenine 3-monooxygenase (Rattus norvegicus), sequence (O88867 whole entry, looked up): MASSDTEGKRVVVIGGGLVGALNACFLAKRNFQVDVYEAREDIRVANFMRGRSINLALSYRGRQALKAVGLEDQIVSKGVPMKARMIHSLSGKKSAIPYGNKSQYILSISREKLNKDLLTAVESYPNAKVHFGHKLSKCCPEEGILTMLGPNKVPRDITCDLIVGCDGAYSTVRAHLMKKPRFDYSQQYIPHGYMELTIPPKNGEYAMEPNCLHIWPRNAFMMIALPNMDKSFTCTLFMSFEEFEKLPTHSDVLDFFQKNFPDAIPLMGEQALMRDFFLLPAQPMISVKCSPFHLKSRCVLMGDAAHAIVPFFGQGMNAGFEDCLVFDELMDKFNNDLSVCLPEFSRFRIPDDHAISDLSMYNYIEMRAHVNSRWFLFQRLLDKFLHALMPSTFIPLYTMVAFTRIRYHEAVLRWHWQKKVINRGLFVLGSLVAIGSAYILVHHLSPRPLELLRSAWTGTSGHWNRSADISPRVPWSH
Procedure, shortened: (§1)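 Enzyme source: rat striatal pellet (sucrose homogenate, 10000g), resuspended in 0.14 M KCl, 20 mM phosphate, pH 7. Incubation in 0.1 M phosphate, 4 mM MgCl2, 100 µM L-kynurenine with NADPH; compound 1 mM final in DMSO; 37 °C, 60 min. Stopped with cold perchloric acid. 3-Hydroxykynurenine measured by HPLC with electrochemical detection against a DHBA internal standard; activity expressed as nmol/h/g wet brain.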

[3] = molecular target: Kynurenine 3-monooxygenase (Rattus norvegicus) (UniProt O88867); experiment: Percent kynurenine 3-hydroxylase activity determined by the conversion of L-kynurenine to 3-hydroxykynurenine in rat striatum at 1 mM concentration of compound (value is mean +/- SEM); type: tissue-based; procedure, shortened: as §1

Nitric oxide synthase 1 (Rattus norvegicus), sequence (P29476 whole entry): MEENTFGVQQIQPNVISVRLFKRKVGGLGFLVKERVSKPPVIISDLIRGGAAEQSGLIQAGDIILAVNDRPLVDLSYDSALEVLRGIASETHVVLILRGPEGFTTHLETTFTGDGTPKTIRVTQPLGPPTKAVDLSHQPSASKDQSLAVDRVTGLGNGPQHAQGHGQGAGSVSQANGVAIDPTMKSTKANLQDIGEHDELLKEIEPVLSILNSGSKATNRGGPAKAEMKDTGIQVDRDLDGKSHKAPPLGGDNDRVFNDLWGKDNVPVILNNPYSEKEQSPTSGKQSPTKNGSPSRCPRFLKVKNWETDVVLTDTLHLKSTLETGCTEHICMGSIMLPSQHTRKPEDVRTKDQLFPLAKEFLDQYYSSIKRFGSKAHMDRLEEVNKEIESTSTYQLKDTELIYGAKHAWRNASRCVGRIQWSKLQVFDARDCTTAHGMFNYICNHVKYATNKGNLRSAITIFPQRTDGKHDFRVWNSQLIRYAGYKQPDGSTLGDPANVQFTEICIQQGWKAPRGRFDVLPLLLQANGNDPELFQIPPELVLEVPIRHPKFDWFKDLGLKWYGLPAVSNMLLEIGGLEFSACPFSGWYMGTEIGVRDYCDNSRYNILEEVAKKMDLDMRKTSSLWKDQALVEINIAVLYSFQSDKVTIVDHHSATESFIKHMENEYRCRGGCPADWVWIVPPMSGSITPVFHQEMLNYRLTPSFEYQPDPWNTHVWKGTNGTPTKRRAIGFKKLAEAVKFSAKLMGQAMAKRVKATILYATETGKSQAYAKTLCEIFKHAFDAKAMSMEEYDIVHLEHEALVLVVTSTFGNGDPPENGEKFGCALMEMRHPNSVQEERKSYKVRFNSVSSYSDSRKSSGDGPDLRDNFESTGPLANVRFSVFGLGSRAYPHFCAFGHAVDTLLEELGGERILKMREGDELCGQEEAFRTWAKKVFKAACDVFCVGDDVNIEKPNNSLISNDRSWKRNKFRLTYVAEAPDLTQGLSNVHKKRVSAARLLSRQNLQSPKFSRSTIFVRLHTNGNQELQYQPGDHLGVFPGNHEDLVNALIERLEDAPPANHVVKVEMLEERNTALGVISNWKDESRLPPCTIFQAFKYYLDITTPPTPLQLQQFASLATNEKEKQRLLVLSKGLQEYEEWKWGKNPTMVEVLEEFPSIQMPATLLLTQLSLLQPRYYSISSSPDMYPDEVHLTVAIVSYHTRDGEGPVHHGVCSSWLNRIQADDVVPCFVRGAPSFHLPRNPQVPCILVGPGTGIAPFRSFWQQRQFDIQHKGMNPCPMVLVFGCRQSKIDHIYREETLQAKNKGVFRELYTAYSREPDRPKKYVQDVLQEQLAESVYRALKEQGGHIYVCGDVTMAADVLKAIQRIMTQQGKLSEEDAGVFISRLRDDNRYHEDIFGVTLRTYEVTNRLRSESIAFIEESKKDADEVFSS

| Structure (SMILES) | inhibition [1] [%] | inhibition [2] [%] | Activity [3] [%] |
| --- | --- | --- | --- |
| CCC(=O)N1CCC(c2cc(OC)ccc2N)=N1 | 53.3 | 18.9 | 81.1 |
| CC(=O)N1CCC(c2cc(Cl)ccc2N)=N1 | 47.6 | – | 111 |
| COc1ccc(N)c(C2=NN(C(=O)C3CCCC3)CC2)c1 | 49.9 | – | 105 |
| CC(=O)N1CCC(c2ccccc2N)=N1 | 33.7 | 22.1 | 77.8 |
| CCCC(=O)NC(CC(=O)c1cc(OC)ccc1N)C(=O)O (stereo not drawn) | 45 | – | 88.7 |
| COc1ccc(N)c(C2=NN(C(=O)c3ccccc3)CC2)c1 | 58.9 | – | – |
| COc1ccc(N)c(C2=NN(C(=O)C3CCCCC3)CC2)c1 | 62.2 | – | 87.4 |
| CCC(=O)N1CCC(c2cc(Cl)ccc2N)=N1 | 46.1 | – | 97.7 |
| CCCC(=O)N1CCC(c2ccccc2N)=N1 | 52.4 | – | 85 |
| COc1ccc(N)c(C2=NN(C(=O)C3CCC3)CC2)c1 | 38.3 | – | 96.5 |
| CCC(=O)N1CCC(c2ccccc2N)=N1 | 36.5 | – | 85.2 |
| Nc1ccc(Cl)cc1C1=NN(C(=O)C2CC2)CC1 | 70.2 | – | 98.1 |
| Nc1ccccc1C1=NN(C(=O)C2CC2)CC1 | 38.8 | – | 86.9 |
| Nc1ccc(Cl)cc1C1=NN(C(=O)c2ccccc2)CC1 | 61.1 | – | 106 |
| Nc1ccccc1C1=NN(C(=O)c2ccccc2)CC1 | 57 | – | 82.5 |
| COc1ccc(N)c(C2=NN(C(C)=O)CC2)c1 | 38 | – | 98.8 |
| CCCCC(=O)N1CCC(c2cc(OC)ccc2N)=N1 | 49.8 | – | 120 |
| COc1ccc(N)c(C2=NN(C(=O)C3CC3)CC2)c1 | 62.2 | – | 123 |
| CCCC(=O)N1CCC(c2cc(Cl)ccc2N)=N1 | 34.4 | – | 97.7 |
| COc1ccc(N)c(C(=O)CC(NC(C)=O)C(=O)O)c1 (stereo not drawn) | 68.5 | – | 101 |
| CCCC(=O)N1CCC(c2cc(OC)ccc2N)=N1 | 34.7 | – | 96.4 |
